Assay outcomes from PubChem BioAssay.
Sampled rows, rich in hits. Any-hit rate of the full collection: about 1.8%.
M5 ag: CHRM5 agonism in calcium assay | AID 624037 | CHO-K1 hM5 cells, Fluo-8 calcium fluorescence; 0% DMSO wells, 100% maximal acetylcholine response | activation, % at 3 µM | actives 0.19% (n = 360,000) | P08912;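 active means activation above the run's mean over test compounds plus 3 SD, cut at about 23% in these data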;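 further: signal is peak over basal fluorescence ratio across the kinetic read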
Target sequence (P08912 whole entry, looked up): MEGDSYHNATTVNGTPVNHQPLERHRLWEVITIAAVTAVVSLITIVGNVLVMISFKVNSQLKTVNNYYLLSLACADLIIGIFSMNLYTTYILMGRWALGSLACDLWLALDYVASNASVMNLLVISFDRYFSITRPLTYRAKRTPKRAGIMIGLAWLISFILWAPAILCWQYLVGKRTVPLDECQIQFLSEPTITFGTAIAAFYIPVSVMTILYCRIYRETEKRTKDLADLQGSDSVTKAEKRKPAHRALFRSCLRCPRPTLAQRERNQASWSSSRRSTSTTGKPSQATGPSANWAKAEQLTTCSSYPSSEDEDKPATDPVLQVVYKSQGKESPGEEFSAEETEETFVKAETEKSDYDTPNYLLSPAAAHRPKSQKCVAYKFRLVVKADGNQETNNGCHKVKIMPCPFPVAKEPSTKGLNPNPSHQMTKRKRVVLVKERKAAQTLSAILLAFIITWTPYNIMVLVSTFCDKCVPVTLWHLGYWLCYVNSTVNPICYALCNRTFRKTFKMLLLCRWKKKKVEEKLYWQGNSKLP
CHRM5 PAM: potentiates acetylcholine response at human M5 receptor | CHO-K1 hM5, Fluo-8 calcium, ACh EC20 PAM; 0% = ACh EC20, 100% = ACh EC100 | activation, % at 3 µM | AID 624038 | actives 0.3% (n = 360,000) | P08912;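 active means activation above the run cutoff, the mean activation of all test compounds plus 3 SD, cut at about 18% in these data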
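Measured by: Fluo-8 calcium fluorescence; material: human M5 receptor in CHO-K1 cells; schedule: Post-acetylcholine fluorescence recording 140 s; benchmarks: low control EC20 acetylcholine (0%), high control EC100 acetylcholine (100%); read-out: Max/basal fluorescence ratio as % of EC20–EC100 ACh window; compound: single dose, 3 µM nominal final test concentration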
M5 antag: blocks acetylcholine activation of human M5 receptor; inhibition, % at 3 µM; CHO-hM5 cells, Fluo-8 calcium fluorescence, ACh EC80; AID 624040; actives 0.59% (n = 360,000); P08912;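 active means inhibition above a per-plate cutoff, the mean of that plate's test compounds plus 3 SD, cut at about 27% in these data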
M4 antag: CHRM4 antagonism in calcium assay. actives 0.73% (n = 360,000). CHO-hM4 cells, ACh EC80, Fluo-8 calcium fluorescence. inhibition, % at 3 µM. P08173;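 active means inhibition above its plate's cutoff, the mean inhibition of sample wells plus 3 SD, cut at about 27% in these data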
M4 PAM: potentiates acetylcholine response at human M4 receptor. P08173. CHO-K1 hM4/Gqi5, Fluo-8 calcium fluorescence, ACh EC20; 0% = ACh EC20, 100% = maximal ACh. activation, % at 3 µM. actives 0.4% (n = 360,000). AID 624126;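 active means activation above its plate's cutoff, the mean activation of sample wells plus 3 SD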
M4 ag: CHRM4 agonism in calcium assay. actives 0.14% (n = 360,000). P08173. activation, % at 3 µM. CHO-K1 hM4/Gqi5, Fluo-8 calcium fluorescence; vehicle 0%, full acetylcholine response 100%;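 active means activation above the run mean over all test wells plus 3 SD, cut at about 32% in these data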;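 further: peak over basal fluorescence ratio per well then scaled between controls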
Each line names hits and unclear results; the compound was inactive in the other large screens.

Cc1ccc2nc(CCCc3nc4ccc(C)cc4[nH]3)[nH]c2c1	none
COc1cccc(C(c2nnnn2C2CCCC2)N2CCN(C/C=C/c3ccccc3)CC2)c1OC (centres undefined)	M5 antag 71, M4 antag 31
COc1ccc(-c2nnc3n2N=C(C)CS3)cc1	none
CCOc1ccc(NC(=O)C[n+]2ccc(N(C)C)cc2)cc1	none
CC(C)Cn1c(N)c(C(=O)COC(=O)CCc2nc3ccccc3s2)c(=O)n(C)c1=O	M5 antag 32
Cn1c(=O)c([N+](=O)[O-])c(Cl)c2ccccc21	M4 antag 41
Nc1nc2ccccc2n1S(=O)(=O)c1ccc([N+](=O)[O-])cc1	none
COc1cc(/C=C/C(=O)OCC(=O)c2ccc(OC(F)F)cc2)ccc1O	M5 ag 27
CCCc1nnc(NC(=O)Cn2c(=O)oc3cc(Br)ccc32)s1	M5 ag 39
CCC1=NN2C(=N)/C(=C/c3cc(C)n(Cc4ccccc4)c3C)C(=O)N=C2S1	M5 ag 24, M4 ag 53
CCOC(=O)c1cc(C)n(CCc2ccccc2)c1C	none
Cc1ccccc1OCCC(=O)OCC(=O)c1c(N)n(CC(C)C)c(=O)n(C)c1=O	M5 antag 34
Cc1ccc(S(=O)(=O)N2CCC(c3nc4c(nnn4Cc4ccccc4)c(=O)[nH]3)CC2)cc1	M4 antag 75
O=C(Nc1ccc(Cl)c(Cl)c1)c1cccc(S(=O)(=O)NCc2cccnc2)c1	M5 antag 34
NC(=O)C(CCCCN1CCCCC1)(c1ccccc1)c1ccccc1	M4 antag 36.6
CCCS(=O)(=O)NC(=O)C1(C)CCN(C(=O)c2cccnc2Oc2ccccc2)C1 (centres undefined)	none
CCc1ccc(NC(=O)C(C)OC(=O)/C=C/c2ccc(O)c(OC)c2)cc1 (centres undefined)	M5 ag 35
CNc1cc(C)nc(N2CCOCC2)n1	M5 antag 29
Cc1cnc(CNC(=O)c2ccc3sc([C@@H]4O[C@H](CO)[C@H](O)[C@H](O)[C@H]4O)nc3c2)cn1	none
Cc1cnc(NC(=O)NCC2CCCC(CNC(=O)Nc3ncc(C)s3)C2)s1 (centres undefined)	CHRM5 PAM 27, M4 PAM 48
COC1=C(OC)c2ccccc2C(C(=O)O)N/C1=C(/C)Nc1ccncc1 (centres undefined)	M4 antag 29
Clc1ccc2ccc3cccnc3c2n1	none
O=C1Cc2ccccc2Sc2ccccc21	none
CCCCCCCCN1C(=O)[C@H](CC(=O)N2CCN(C(=O)C3CC3)CC2)C[C@@]2(C(=O)OC)CCCCC=C12	none
Cc1ccc(C(=O)CSC2=C(C#N)C(c3ccco3)CC(=O)N2)c(C)c1 (centres undefined)	M5 ag 47.2
CC(C)(C)C(=O)Nc1cccc(-c2nc3ccccc3c(=O)o2)c1	none
CN(C)c1cc2c(c(N(C)C)c1)C(=O)c1ccccc1C2=O	M4 PAM 20
Cc1cccc(N2C(=O)N3[C@H](c4ccc(Cl)cc4)[C@@H]4C(=O)N(C5CCCCC5)C(=O)[C@@H]4[C@]3(Cc3ccc(Cl)cc3)C2=O)c1	CHRM5 PAM 19
CCN(C(=O)c1ccc(Cl)cc1[N+](=O)[O-])c1ccccc1C	none
CN(CCO)c1cc(Sc2nc3ccccc3s2)c2nonc2c1[N+](=O)[O-]	M4 antag 93
Cc1ccc(C2(C)NC(=O)N(CC(=O)Nc3cc(S(=O)(=O)N(C)C)ccc3C)C2=O)cc1 (centres undefined)	none
CC(C)NC(=O)NC(=O)CSc1ccc(S(=O)(=O)N2CCOCC2)cn1	M4 PAM 21
CC(C)NC(=O)c1cc(C2CCCCN2S(=O)(=O)c2cccs2)on1 (centres undefined)	none
CC1CCc2c(sc3nc(C(C)(C)C)nc(N4CCN(C(=O)CCl)CC4)c23)C1 (centres undefined)	none
Cc1ccc(C(=O)NCCCN2CCN(CCCNC(=O)c3ccc(C)cc3)CC2)cc1	none
CCSc1nc(N)c(NC(=O)c2ccc(Br)o2)c(=O)[nH]1	none
CN1C(=O)/C(=C/c2ccccc2Cl)Sc2ccc(C(=O)N3CCCC3)cc21	none
Cc1cccc(N2C(=O)N3[C@H](c4ccc(F)cc4)[C@@H]4C(=O)N(C5CCCCC5)C(=O)[C@@H]4[C@]3(Cc3ccc(Cl)cc3)C2=O)c1	none
CCC(C)C(NC(=O)C1CCC(C)CC1)C(=O)NC(C(=O)OC)C(C)C (centres undefined)	M4 PAM 20.3
Cc1oc2c(CN3CCCC3)c(O)ccc2c(=O)c1-c1ccccc1	none
CCOC(=O)N1CCC(N(CCN(C)C)C(=S)Nc2ccccc2OCC)CC1	CHRM5 PAM 37.6
CCCC1(C(=O)OCC)NC(c2cc(OC)c(OC)c(OC)c2)C2C(=O)N(CC)C(=O)C21 (centres undefined)	M4 PAM 34.7
O=C(CCCc1ccccc1)NCCc1ccc(F)cc1	none
COc1ccccc1N1CCN(C(=O)c2cccc3c(=O)c(C)c(-c4ccccc4)oc23)CC1	M5 ag 25.9
COc1ccc(Cn2cc(F)c(=O)n(C)c2=O)cc1[N+](=O)[O-]	CHRM5 PAM 18
COc1ccc(C(=O)C2CCCN(C(=O)c3cccc(Cn4cccn4)c3)C2)cc1F (centres undefined)	none
Nc1c(-c2ccccc2)cnn1-c1cccc([N+](=O)[O-])c1	none
COCC(C)NC(=S)Nc1ccccc1[N+](=O)[O-] (centres undefined)	CHRM5 PAM 20
Cc1ccc(NC(=O)C2CCN(S(=O)(=O)c3ccc(N4CCCC4=O)cc3)CC2)cc1Cl	M5 antag 50
COc1cccc(C2Nc3ccccc3C(=O)N2Cc2ccccc2)c1 (centres undefined)	CHRM5 PAM 28.0, M5 antag 27.6
c1ccc(OCc2ccc(CCCN3CCOCC3)cc2)cc1	none
O=C(CCCCCn1c(=O)[nH]c2ccsc2c1=O)NCc1ccc2c(c1)OCO2	none
COc1ccc(C(=O)NC[C@H]2O[C@@H](n3cnc4c(N)ncnc43)[C@H](O)[C@@H]2O)cc1OC	none
Cc1ccc(NC(=O)c2cc([N+](=O)[O-])ccc2N2CCOCC2)cc1C	none
CC(C)(C)N(Cc1ccccc1)C(=O)c1ccc(Cl)cc1[N+](=O)[O-]	M4 antag 27
CCS(=O)(=O)C1=NSC2=NC(=O)/C(=C\c3ccc(OS(=O)(=O)c4ccccc4)c(OC)c3)C(=N)N21	CHRM5 PAM 29
CC(Sc1nc(N)cc(=O)[nH]1)C(=O)N1CCOCC1 (centres undefined)	none
CCCCN(C(=O)CCC(=O)Nc1cc(C)on1)C(C(=O)NC1CCCC1)c1ccccc1C (centres undefined)	none
COC(=O)CNC(=O)CSc1ccccn1	none
